Measured values published in ChEMBL document CHEMBL4334468, “Exploring Mitochondria-Mediated Intrinsic Apoptosis by New Phytochemical Entities: An Explicit Observation of Cytochrome c Dynamics on Lung and Melanoma Cancer Cells” (J Med Chem, 2019).
Active and inactive are the calls of the source. The rule behind the calls is not given here.

How the values were obtained:
[1] = tested on: A-375; assay: Induction of morphological changes in human A375 cells at 20 uM by phase contrast microscopy; assay type: functional, cell-based
[2] = tested on: A549; assay: Induction of apoptosis in human A549 cells assessed as induction of nuclear changes with DNA fragmentation at 1 uM by Hoechst 33342 nuclear staining based assay; assay type: functional, cell-based
Procedure, shortened: (§1)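 Hoechst 33342 nuclear staining of treated A549 or A375 cells. Nuclear condensation and fragmentation were examined by fluorescence microscopy against untreated control.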

[3] = tested on: A549; assay: Induction of apoptosis in human A549 cells assessed as early apoptotic cells level at 1 uM incubated for 24 hrs by FITC-Annexin V staining based assay (reference value: 0.01%); assay type: functional
[4] = tested on: A549; assay: Cytotoxicity in human A549 cells assessed as reduction in cell viability incubated for 24 hrs by MTT assay; assay type: functional, cell-based; settings: Homo sapiens, A549, 24 h; read-out: IC50
Procedure, shortened: (§2)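 MTT viability assay on A375 melanoma, A549 lung adenocarcinoma and WI-38 normal lung fibroblast cells after 24 and 48 h treatment. IC50 values are in µM, expressed as mean ± SD.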

[5] = tested on: A-375; assay: Induction of apoptosis in human A375 cells at 1 uM by TUNEL assay; assay type: functional, cell-based
[6] = tested on: A-375; assay: Induction of mitochondrial membrane potential changes in human A375 cells at 1 uM by JC1 staining based fluorimetry; assay type: functional, cell-based
Procedure, shortened: (§3)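 Mitochondrial membrane potential was assessed with the ratiometric dye JC1. Depolarization appears as lower red and higher green fluorescence, and the red/green intensity ratio was quantified.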

[7] = tested on: A-375; assay: Cytotoxicity in human A375 cells assessed as reduction in cell viability incubated for 24 hrs by MTT assay; assay type: functional, cell-based; settings: Homo sapiens, A-375, 24 h; read-out: IC50; procedure, shortened: as §2
[8] = tested on: A549; assay: Cytotoxicity in human A549 cells assessed as reduction in cell viability at 0.001 to 100 uM incubated for 24 to 48 hrs by LDH assay; assay type: functional, cell-based
Procedure, shortened: (§4)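 LDH released into the culture medium after plasma membrane damage was quantified and expressed as percentage cytotoxicity.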

[9] = tested on: A-375; assay: Induction of cell cycle arrest in human A375 cells assessed as accumulation at G0/G1 phase at 10 nM by propodium iodide staining based flow cytometric analysis; assay type: functional
Procedure, shortened: (§5)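 DNA was stained with propidium iodide and analysed by flow cytometry. Histograms give the fraction of cells in G0/G1, S and G2/M phases.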

[10] = tested on: A549; assay: Induction of cell cycle arrest in human A549 cells assessed as accumulation at G2/M phase at 10 nM by propodium iodide staining based flow cytometric analysis (reference value: 7%); assay type: functional; procedure, shortened: as §5
[11] = tested on: A549; assay: Induction of apoptosis in human A549 cells assessed as necrosis cells level at 1 uM incubated for 24 hrs by FITC-Annexin V staining based assay (reference value: 0.3%); assay type: functional
[12] = tested on: A549; assay: Induction of apoptosis related protein expression in human A549 cells assessed as increase in Bad expression at 20 uM incubated for 12 hrs by apoptosis antibody array; assay type: functional, cell-based
[13] = tested on: A-375; assay: Induction of apoptosis in human A375 cells assessed as cytochrome-c release after 4 to 12 hrs by spectrophotometry; assay type: functional, cell-based
[14] = tested on: A-375; assay: Cytotoxicity in human A375 cells assessed as reduction in cell viability at 0.001 to 100 uM incubated for 24 to 48 hrs by LDH assay; assay type: functional, cell-based; procedure, shortened: as §4
[15] = tested on: A-375; assay: Induction of apoptosis in human A375 cells assessed as increase in caspase-8 levels at 1 uM incubated for 12 hrs by spectrofluorometry; assay type: functional, cell-based
[16] = tested on: A549; assay: Induction of apoptosis related protein expression in human A549 cells assessed as increase in CD40 expression at 20 uM incubated for 12 hrs by apoptosis antibody array; assay type: functional, cell-based
[17] = Antioxidant activity assessed as DPPH radical scavenging activity at 1 to 1000 ug/ml incubated for 30 mins by spectrophotometry; assay type: functional
[18] = tested on: A-375; assay: Induction of apoptosis in human A375 cells assessed as increase in caspase-2 levels at 1 uM incubated for 12 hrs by spectrofluorometry; assay type: functional, cell-based
[19] = tested on: A549; assay: Inhibition of colony formation in human A549 cells at 1 nM by crystal violet staining based assay; assay type: functional, cell-based
[20] = tested on: A549; assay: Inhibition of mitochondrial membrane potential in human A549 cells at 1 uM by TMRE staining based assay; assay type: functional, cell-based
[21] = tested on: A-375; assay: Induction of apoptosis in human A375 cells at 1 uM incubated for 24 hrs by FITC-Annexin V staining based assay (reference value: 0.03 +/- 0.9%); assay type: functional
[22] = tested on: A549; assay: Induction of mitochondrial membrane potential changes in human A549 cells at 1 uM by JC1 staining based fluorimetry; assay type: functional, cell-based; procedure, shortened: as §3
[23] = tested on: A-375; assay: Antimetastatic activity in human A375 cells assessed as reduction in cell invasion at 10 nM by crystal violet staining based transwell chamber assay; assay type: functional
Procedure, shortened: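 Invasion was measured in a transwell chamber, with cells moving across Matrigel toward the lower chamber. Invaded cells were imaged and quantified against untreated control.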

[24] = tested on: A549; assay: Antimetastatic activity in human A549 cells assessed as reduction in cell migration at 10 nM by crystal violet staining based transwell chamber assay; assay type: functional
Procedure, shortened: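 Transwell chamber migration assay. Cells migrating to the lower side were imaged and quantified against untreated control.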

[25] = tested on: A549; assay: Cytotoxicity in human A549 cells assessed as reduction in cell proliferation at 0.001 to 100 uM incubated for 24 to 48 hrs by BrdU incorporation assay; assay type: functional, cell-based
Procedure, shortened: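 BrdU incorporation assay read colorimetrically. Absorbance of the developed colour is proportional to the BrdU incorporated into cells, taken as a measure of proliferation.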

[26] = tested on: A549; assay: Induction of apoptosis related protein expression in human A549 cells assessed as increase in CD40L expression at 20 uM incubated for 12 hrs by apoptosis antibody array; assay type: functional, cell-based
[27] = tested on: A549; assay: Induction of morphological changes in human A549 cells assessed as change in shape of cells from spindle to spherical at 1 uM by atomic force microscopy; assay type: functional, cell-based
[28] = Antioxidant activity assessed as hydroxyl radical scavenging activity at 1 to 1000 ug/ml incubated for 1 hr; assay type: functional
[29] = tested on: A-375; assay: Induction of DNA fragmentation in human A375 cells after 4 hrs by agarose gel electrophoresis; assay type: functional, cell-based
[30] = tested on: A-375; assay: Induction of apoptosis in human A375 cells assessed as induction of nuclear changes with DNA fragmentation at 1 uM by Hoechst 33342 nuclear staining based assay; assay type: functional, cell-based; procedure, shortened: as §1
[31] = tested on: A549; assay: Suppression of cell number in human A549 cells at 20 uM by phase contrast microscopy; assay type: functional, cell-based
[32] = tested on: A549; assay: Induction of apoptosis in human A549 cells assessed as increase in caspase-3 levels at 1 uM incubated for 12 hrs by spectrofluorometry; assay type: functional, cell-based
[33] = tested on: A549; assay: Induction of apoptosis in human A549 cells assessed as cytochrome-c release after 6 to 8 hrs by Raman spectral imaging analysis; assay type: functional, cell-based
[34] = tested on: A549; assay: Induction of DNA damage in human A549 cells after 4 hrs by Raman spectral imaging analysis; assay type: functional, cell-based
[35] = tested on: A-375; assay: Induction of GSH depletion in human A375 cells by fluorimetry; assay type: functional, cell-based
[36] = tested on: A549; assay: Induction of apoptosis related protein expression in human A549 cells assessed as increase in Cyt-c expression at 20 uM incubated for 12 hrs by apoptosis antibody array; assay type: functional, cell-based
[37] = tested on: A549; assay: Antimetastatic activity in human A549 cells assessed as inhibition of cell migration rate at 1 nM incubated up to 24 hrs by scratch wound healing assay; assay type: functional, cell-based
Procedure, shortened: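 Scratch wound healing assay. The cell-free zone was followed over time up to 24 h, with untreated control wells as reference. Closure was quantified as migration rate.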

COc1cc(C2Oc3cc(-c4cc(=O)c5c(O)cc(O)cc5o4)ccc3OC2/C=C2\C(=O)ON=C2c2ccc(Cl)cc2)ccc1O (configuration not stated)
Activity [1]: Active | Activity [2]: Active | Activity [3]: 9% | IC50 [4]: 2000 nM | Activity [5]: Active | Activity [6]: Active | IC50 [7]: 1200 nM | Activity [8]: Active | Activity [9]: Active | Activity [10]: 29% | Activity [11]: 13% | Activity [12]: Active | Activity [13]: Active | Activity [14]: Active | Activity [15]: inactive | Activity [16]: Active | Activity [17]: inactive | Activity [18]: Active | inhibition [19]: Active | inhibition [20]: Active | Activity [21]: 39% | Activity [22]: Active | Activity [23]: Active | Activity [24]: Active | Activity [25]: Active | Activity [26]: Active | Activity [27]: Active | Activity [28]: Dose-dependent effect | Activity [29]: Active | Activity [30]: Active | Activity [31]: Active | Activity [32]: Active | Activity [33]: Active | Activity [34]: Active | Activity [35]: Active | Activity [36]: inactive | Activity [37]: Active
